Data taken from ChEMBL document CHEMBL4152287, “Synthesis and characterization of novel classes of PDE10A inhibitors - 1H-1,3-benzodiazoles and imidazo[1,2-a]pyrimidines” (Eur J Med Chem, 2018).

Experiments:
[1] = Intrinsic clearance in rat liver microsomes in presence of NADP/G6P/G6P dehydrogenase/MgCl2 by LC/MS analysis; format: ADME, microsome; settings: read-out: CLH
In short: (§1)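 Phase-1 liver microsomal stability assay for the named species, with intrinsic clearance reported in µl x min^-1 x mg^-1.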

[2] = biological target: T1, cAMP and cAMP-inhibited cGMP 3',5'-cyclic phosphodiesterase 10A (Homo sapiens, UniProt Q9Y233); assay: Inhibition of Ca2+/calmodulin-induced recombinant human full length N-terminal GST-tagged PDE10A1 expressed in baculovirus infected Sf9 cells using cAMP as substrate pretreated for 10 mins followed by substrate addition and measured after 40 mins by kinase-Glo luminescence assay
[3] = biological target: High affinity cGMP-specific 3',5'-cyclic phosphodiesterase 9A (Homo sapiens, UniProt O76083); assay: Inhibition of Ca2+/calmodulin-induced recombinant human full length N-terminal GST-tagged PDE9A2 expressed in baculovirus infected Sf9 cells using cGMP as substrate pretreated for 10 mins followed by substrate addition and measured after 60 mins by kinase-Glo luminescence assay
In short: (§2)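 Selectivity screen run as a PDE-Glo enzymatic-activity luminescence assay, with IC50 values determined against each counter-screen PDE isoform.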

[4] = biological target: Dual specificity calcium/calmodulin-dependent 3',5'-cyclic nucleotide phosphodiesterase 1C (Homo sapiens, UniProt Q14123); assay: Inhibition of Ca2+/calmodulin-induced full-length recombinant human N-terminal GST-tagged PDE1C expressed in baculovirus infected Sf9 insect cells using cAMP as substrate pretreated for 10 mins followed by substrate addition and measured after 30 mins by kinase-Glo luminescence assay; in short: as §2
[5] = Intrinsic clearance in human liver microsomes in presence of NADP/G6P/G6P dehydrogenase/MgCl2 by LC/MS analysis; format: ADME, microsome; settings: read-out: CLH; in short: as §1
[6] = Intrinsic clearance in rat liver microsomes; format: ADME, microsome
[7] = biological target: T1, cAMP and cAMP-inhibited cGMP 3',5'-cyclic phosphodiesterase 10A; assay: Inhibition of PDE10 (unknown origin)

Chain of Dual specificity calcium/calmodulin-dependent 3',5'-cyclic nucleotide phosphodiesterase 1C (Q14123 whole entry): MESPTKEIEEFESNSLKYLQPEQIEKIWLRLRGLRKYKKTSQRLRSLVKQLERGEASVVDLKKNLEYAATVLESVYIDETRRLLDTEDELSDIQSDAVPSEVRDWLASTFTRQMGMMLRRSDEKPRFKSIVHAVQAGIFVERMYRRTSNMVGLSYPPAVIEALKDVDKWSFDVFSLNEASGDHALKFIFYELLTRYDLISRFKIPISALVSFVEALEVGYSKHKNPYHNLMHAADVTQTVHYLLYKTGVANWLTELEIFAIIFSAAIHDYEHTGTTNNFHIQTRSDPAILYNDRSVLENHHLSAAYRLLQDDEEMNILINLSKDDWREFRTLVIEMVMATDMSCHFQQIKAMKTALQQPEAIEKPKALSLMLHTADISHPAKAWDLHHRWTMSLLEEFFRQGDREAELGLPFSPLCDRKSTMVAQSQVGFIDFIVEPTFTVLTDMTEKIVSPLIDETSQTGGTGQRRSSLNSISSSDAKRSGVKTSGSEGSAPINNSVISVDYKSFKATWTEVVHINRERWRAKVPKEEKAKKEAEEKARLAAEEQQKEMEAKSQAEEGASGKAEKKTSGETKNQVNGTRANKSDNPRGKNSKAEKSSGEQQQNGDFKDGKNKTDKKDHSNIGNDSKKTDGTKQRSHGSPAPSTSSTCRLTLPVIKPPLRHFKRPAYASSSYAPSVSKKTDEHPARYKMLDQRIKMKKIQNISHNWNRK
Chain of High affinity cGMP-specific 3',5'-cyclic phosphodiesterase 9A (O76083 whole entry, canonical isoform): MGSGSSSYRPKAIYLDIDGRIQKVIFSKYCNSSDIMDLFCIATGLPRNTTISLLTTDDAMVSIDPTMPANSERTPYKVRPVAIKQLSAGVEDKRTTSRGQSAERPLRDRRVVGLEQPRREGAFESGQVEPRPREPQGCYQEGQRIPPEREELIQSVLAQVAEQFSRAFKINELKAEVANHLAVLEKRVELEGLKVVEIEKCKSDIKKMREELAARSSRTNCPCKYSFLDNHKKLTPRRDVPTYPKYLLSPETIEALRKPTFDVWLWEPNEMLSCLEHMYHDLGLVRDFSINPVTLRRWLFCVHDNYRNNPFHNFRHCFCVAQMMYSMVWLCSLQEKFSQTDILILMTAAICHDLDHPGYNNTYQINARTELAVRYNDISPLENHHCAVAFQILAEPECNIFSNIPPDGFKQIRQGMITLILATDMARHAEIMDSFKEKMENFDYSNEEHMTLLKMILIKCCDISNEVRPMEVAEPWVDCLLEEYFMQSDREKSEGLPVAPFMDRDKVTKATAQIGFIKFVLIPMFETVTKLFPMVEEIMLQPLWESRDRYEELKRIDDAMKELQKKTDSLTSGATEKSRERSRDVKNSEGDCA
T1 sequence (Q9Y233 whole entry): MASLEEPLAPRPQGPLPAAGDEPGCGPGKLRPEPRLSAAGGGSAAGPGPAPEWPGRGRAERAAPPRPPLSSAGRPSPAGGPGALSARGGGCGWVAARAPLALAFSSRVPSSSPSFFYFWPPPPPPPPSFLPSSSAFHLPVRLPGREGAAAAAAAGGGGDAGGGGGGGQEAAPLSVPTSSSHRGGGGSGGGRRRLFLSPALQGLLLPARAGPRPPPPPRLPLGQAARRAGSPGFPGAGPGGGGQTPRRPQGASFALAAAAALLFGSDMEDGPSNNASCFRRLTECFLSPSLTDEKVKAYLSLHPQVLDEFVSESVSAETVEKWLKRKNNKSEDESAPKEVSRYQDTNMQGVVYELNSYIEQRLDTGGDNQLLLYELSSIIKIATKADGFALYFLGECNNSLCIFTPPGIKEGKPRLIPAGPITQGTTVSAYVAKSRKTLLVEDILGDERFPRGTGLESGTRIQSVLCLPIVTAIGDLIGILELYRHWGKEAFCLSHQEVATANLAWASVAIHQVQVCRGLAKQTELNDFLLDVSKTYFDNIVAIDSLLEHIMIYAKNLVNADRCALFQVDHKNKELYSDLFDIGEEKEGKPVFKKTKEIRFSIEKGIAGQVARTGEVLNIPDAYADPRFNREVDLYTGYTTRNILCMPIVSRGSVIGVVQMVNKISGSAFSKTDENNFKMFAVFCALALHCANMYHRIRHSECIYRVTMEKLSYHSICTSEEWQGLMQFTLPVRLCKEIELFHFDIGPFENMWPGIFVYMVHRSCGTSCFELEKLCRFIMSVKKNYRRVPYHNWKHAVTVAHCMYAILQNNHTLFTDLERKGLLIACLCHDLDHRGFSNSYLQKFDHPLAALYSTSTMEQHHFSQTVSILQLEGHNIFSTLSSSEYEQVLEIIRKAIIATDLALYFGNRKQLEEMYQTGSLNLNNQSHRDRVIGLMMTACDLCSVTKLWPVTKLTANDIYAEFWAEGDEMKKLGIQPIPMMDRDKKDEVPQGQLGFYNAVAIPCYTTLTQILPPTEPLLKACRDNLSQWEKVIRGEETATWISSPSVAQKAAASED

SMILES	IC50 ([2]; read-out: IC50) [nM]	IC50 [3] [nM]	IC50 [4] [nM]	also measured
Cc1ncc(C)n2nc(-c3ccn4cc(-c5ccc(Br)cc5)nc4n3)nc12	> 1000	–	–	microsomal CLint [1]: 15 µL/min/mg
Cc1ncc(C)n2nc(-c3ccc4[nH]c(-c5cocn5)nc4c3)nc12	> 300	–	–	–
Cc1ncc(C)n2nc(-c3ccc4nc(-c5cnc6ccccc6n5)[nH]c4c3)nc12	> 1000	–	–	–
Cc1ncc(C)n2nc(-c3ccc4nc(Cc5ccccc5)[nH]c4c3)nc12	> 1000	–	–	–
Cc1ncc(C)n2nc(-c3ccn4cc(-c5nccs5)nc4n3)nc12	135	> 10000	> 10000	–
Cc1cc(C)n2nc(-c3ccc4nc(-c5ccccc5)n(C)c4c3)nc2n1	–	–	–	IC50 ([2]; sf9): Not Active
Cc1ncc(C)n2nc(-c3ccc4nc(-c5ccccc5OC(F)(F)F)[nH]c4c3)nc12	280	–	–	–
Cc1cc(C)n2nc(CCc3nc(-c4ccccc4)cn3C)nc2n1	–	–	–	CLH [6]: 13 µL/min/mg; IC50 [7]: 67 nM
COc1ccc(OC)c(-c2cn3ccc(-c4nc5c(C)ncc(C)n5n4)nc3n2)c1	> 280	–	–	–
Cc1ncc(C)n2nc(-c3ccc4[nH]c(-c5ccccc5)nc4c3)nc12	–	> 10000	> 10000	microsomal CLint [5]: 34.4 µL/min/mg; microsomal CLint [1]: 27.4 µL/min/mg
Cc1ncc(C)n2nc(-c3ccn4cc(-c5cccc(Cl)c5)nc4n3)nc12	107	> 10000	> 10000	microsomal CLint [1]: 18.9 µL/min/mg
Cc1ncc(C)n2nc(-c3ccn4cc(-c5ccc(F)cc5)nc4n3)nc12	76	> 10000	> 10000	microsomal CLint [1]: 3.1 µL/min/mg
Cc1cc(C)n2c(Br)c(CSc3nc4ccccc4[nH]3)nc2n1	–	–	–	CLH [6]: 3.6 µL/min/mg; IC50 [7]: 210 nM
Cc1nc(-c2ccc3nc(-c4ccccc4)[nH]c3c2)nc2ccccc12	315	–	–	microsomal CLint [1]: > 450 µL/min/mg
Cc1nc(-c2ccn3nc(-c4ccccc4)nc3c2)nc2ccccc12	884	–	–	–
Cc1ncc(C)n2nc(-c3ccc4nc(-c5cccs5)[nH]c4c3)nc12	28	> 10000	> 10000	–
Cc1cc(C)n2nc(-c3ccc4nc(-c5ccccc5)[nH]c4c3)nc2n1	–	> 10000	> 10000	–
Cc1ncc(C)n2nc(-c3ccc4[nH]c(-c5ccccn5)nc4c3)nc12	–	> 10000	> 10000	microsomal CLint [1]: 11.1 µL/min/mg
Cc1ncc(C)n2nc(-c3ccc4nc(-c5cccc(Br)c5)[nH]c4c3)nc12	146	> 10000	> 10000	–
Cc1ncc(C)n2nc(-c3ccc4nc(-c5ccc(Cl)s5)[nH]c4c3)nc12	161	> 10000	> 10000	–
Cc1ncc(C)n2nc(-c3ccn4cc(-c5ccccn5)nc4n3)nc12	115	> 10000	> 10000	–
Cc1ncc(C)n2nc(-c3ccc4nc(-c5ccco5)[nH]c4c3)nc12	67	> 10000	> 10000	microsomal CLint [1]: 26.3 µL/min/mg

Continued, in another order:

IC50 ([2]; read-out: IC50) [nM]	IC50 [3] [nM]	IC50 [4] [nM]	SMILES	also measured
> 1000	–	–	Cc1ncc(C)n2nc(-c3ccn4cc(-c5ccc(F)cc5Cl)nc4n3)nc12	microsomal CLint [1]: 11.5 µL/min/mg
–	> 10000	> 10000	COc1ccccc1-c1nc2ccc(-c3nc4c(C)ncc(C)n4n3)cc2[nH]1	–
280	–	–	Cc1ncc(C)n2nc(-c3ccc4nc(-c5nccn5C)[nH]c4c3)nc12	–
–	> 10000	> 10000	Cc1ncc(C)n2nc(-c3ccc4[nH]c(-c5ccccc5F)nc4c3)nc12	–
69	> 10000	> 10000	Cc1ncc(C)n2nc(-c3ccc4nc(-c5ncccc5F)[nH]c4c3)nc12	microsomal CLint [1]: 1.8 µL/min/mg
52	> 10000	> 10000	COc1ccccc1-c1cn2ccc(-c3nc4c(C)ncc(C)n4n3)nc2n1	microsomal CLint [1]: 9.1 µL/min/mg
145	> 10000	> 10000	Cc1ncc(C)n2nc(-c3ccn4cc(-c5ccccc5Br)nc4n3)nc12	microsomal CLint [1]: 1.8 µL/min/mg
770	–	–	Cc1cc(C)n2nc(-c3ccc4cc(-c5ccccc5)nn4c3)nc2n1	–
40	> 10000	> 10000	COc1cccnc1-c1nc2ccc(-c3nc4c(C)ncc(C)n4n3)cc2[nH]1	microsomal CLint [5]: 0.7 µL/min/mg; microsomal CLint [1]: 5.4 µL/min/mg
–	> 10000	> 10000	Cc1ncc(C)n2nc(-c3ccc4nc(-c5nccs5)[nH]c4c3)nc12	–
280	–	–	Cc1cc(C)n2nc(-c3ccn4cc(-c5ccccn5)nc4n3)nc2n1	–
198	> 10000	> 10000	Cc1cnc(-c2nc3ccc(-c4nc5c(C)ncc(C)n5n4)cc3[nH]2)s1	–
166	> 10000	> 10000	Cc1ncc(C)n2nc(-c3ccc4nc(-c5cccnc5)[nH]c4c3)nc12	–
163	–	–	Cc1nc(-c2ccn3cc(-c4ccccc4)nc3n2)nc2ccccc12	–
581	–	–	Cc1ncc(C)n2nc(-c3ccc4cc(-c5ccccc5)nn4c3)nc12	–
268	–	–	Cc1ncc(C)n2nc(-c3ccc4nc(-c5cscn5)[nH]c4c3)nc12	–
–	> 10000	> 10000	Cc1ncc(C)n2nc(-c3ccc4nc(-c5ccc(F)cc5)[nH]c4c3)nc12	–
268	–	–	Cc1ncc(C)n2nc(-c3ccn4nc(-c5ccccc5)nc4c3)nc12	–
458	–	–	Cc1cc(C)n2nc(-c3ccn4cc(-c5nccs5)nc4n3)nc2n1	–
382	–	–	Cc1ncc(C)n2nc(-c3ccc4nc(-c5ccccc5C#N)[nH]c4c3)nc12	–
> 1000	–	–	Cc1ncc(C)n2nc(-c3ccc4nc(-c5cnccn5)[nH]c4c3)nc12	–
117	> 10000	> 10000	Cc1csc(-c2nc3ccc(-c4nc5c(C)ncc(C)n5n4)cc3[nH]2)n1	–
> 280	–	–	COc1ccnc(-c2nc3ccc(-c4nc5c(C)ncc(C)n5n4)cc3[nH]2)c1	–
135	> 10000	> 10000	Cc1ncc(C)n2nc(-c3ccc4nc(-c5cncs5)[nH]c4c3)nc12	–
–	> 10000	> 10000	Cc1cc(C)n2nc(-c3ccn4cc(-c5ccccc5)nc4n3)nc2n1	–
> 5000	–	–	Cc1cc(C)n2nc(-c3ccn4nc(-c5ncccn5)nc4c3)nc2n1	–
381	–	–	Cc1cc(C)n2nc(-c3ccn4nc(-c5ccccc5)nc4c3)nc2n1	–
242	–	–	Cc1ccccc1-c1nc2ccc(-c3nc4c(C)ncc(C)n4n3)cc2[nH]1	–
> 1000	–	–	Cc1ncc(C)n2nc(-c3ccc4nc(-c5ccccc5C(F)(F)F)[nH]c4c3)nc12	–
